High-throughput results as filed in PubChem BioAssay.
PRMT1 FP inh: inhibitors of human PRMT1 | inhibition, % at 2.79 µM | recombinant PRMT1, activity-based probe fluorescence polarization | AID 652257 | 1.3% of 370,000 active;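 active = inhibition above about 21% made by adding two undisclosed values, limit read from the data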
TDP2 inh: TDP2 (human) inhibition, absorbance primary screen | O95551 | recombinant TDP2, T5PNP hydrolysis, p-nitrophenol absorbance 415 nm | inhibition, % at 12.8 µM | 0.34% of 370,000 active | AID 720702;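 active = inhibition above the mean of all tested compounds plus 3 SD, set per campaign, cut at about 25% in these data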
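Evaluation: % inhibition relative to enzyme-containing and enzyme-free wells. Material: recombinant human TDP2. Benchmarks: enzyme-free and DMSO wells. Timing: enzyme reaction with compound for 2 h at 37 °C. Compound dosing: 12.8 µM only. Measured by: p-Nitrophenol epi absorbance. Reagent: T5PNP substrate at 5 mM, a TopII-DNA adduct mimic. Replication: single well per compound.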
UHRF1 MBD2 ctr: UHRF1 methyl-DNA binding inhibition | Q96T88 | UHRF1 binding to methylated oligo, TR-FRET | inhibition, % at 4.4 µM | 0.75% of 370,000 active; in the data active = inhibition above about 21%;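 also: UHRF1 SRA domain binding a hemimethylated CpG hairpin DNA probe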
SIAE inh: inhibitors of human sialic acid acetylesterase SIAE. SIAE FP-Rh probe binding, fluorescence polarization. Q9HAT2. inhibition, % at 9.66 µM. 0.69% of 370,000 active;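 active = inhibition above a cutoff: mean of compounds within the control limits plus 3 SD of those, cut at about 17% in these data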
Target sequence (Q9HAT2 whole entry, looked up): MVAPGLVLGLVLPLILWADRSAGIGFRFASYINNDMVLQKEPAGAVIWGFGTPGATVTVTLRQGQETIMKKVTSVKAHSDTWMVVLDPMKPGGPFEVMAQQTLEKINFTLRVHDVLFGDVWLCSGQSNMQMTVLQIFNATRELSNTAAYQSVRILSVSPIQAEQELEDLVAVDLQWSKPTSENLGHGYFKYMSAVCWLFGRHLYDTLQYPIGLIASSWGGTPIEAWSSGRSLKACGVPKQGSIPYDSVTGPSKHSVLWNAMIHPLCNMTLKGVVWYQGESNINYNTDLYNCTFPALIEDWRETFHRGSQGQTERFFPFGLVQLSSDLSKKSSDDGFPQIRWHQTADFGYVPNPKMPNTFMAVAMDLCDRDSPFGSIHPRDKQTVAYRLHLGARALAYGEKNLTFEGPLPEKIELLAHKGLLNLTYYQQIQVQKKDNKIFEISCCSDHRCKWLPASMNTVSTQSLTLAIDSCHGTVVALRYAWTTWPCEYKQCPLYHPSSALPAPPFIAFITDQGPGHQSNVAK
MBD2 DNA inh: MBD2-methylated oligo binding inhibition | TR-FRET, MBD2 binding to methylated oligonucleotide | inhibition, % at 4.4 µM | 0.31% of 370,000 active; in the data active = inhibition above about 13%
LEDGF integ inh: blocks HIV-1 LEDGF/p75-dependent DNA integration | TR-FRET IN-LEDGF/p75 DNA integration, Eu/Cy5 | inhibition, % at 3.7 µM | 0.64% of 370,000 active | AID 743269;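 active = inhibition above the screen-wide mean plus 3 SD, cut at about 13% in these data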;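 also: signal is the Cy5 over europium emission ratio at 671 and 618 nm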
A number is an active result; - = inactive. Shown are actives, neighbours in structure and some others; about 3.3% of the full set was active somewhere.

SMILES | PRMT1 FP inh | TDP2 inh | UHRF1 MBD2 ctr | SIAE inh | MBD2 DNA inh | LEDGF integ inh
CCOc1ccc(-n2cc(-c3ccccc3)c3c(SC(C)C(=O)OC)ncnc32)cc1 (stereo not given) | - | - | 22 | - | - | -
Cn1c(NCCN2CCCCC2)cc(=O)n(C)c1=O | 23.6 | - | - | - | - | -
C[C@@H]1COc2cc(N3CCCC3)ccc2S(=O)(=O)N1C | - | - | - | - | - | -
CCC(C(=O)Nc1ccccc1N1CCCC1)c1cccc(C)c1 (stereo not given) | - | - | - | - | - | -
Cc1ccc(CNCc2cccnc2)s1 | - | - | 26 | - | - | -
CCCCCCCCN1C(=O)[C@@H](CC(=O)NCCCN2CCCC2=O)C[C@@]2(C(=O)OC)C1=C[C@H](COCc1ccccc1)O[C@@H]2C | - | - | - | - | - | -
NC(=O)c1ccsc1NC(=O)c1ccc(S(=O)(=O)N2CCCC2)cc1 | - | - | - | - | - | -
COc1ccc(-c2ccc(C(=O)NCC(C)C)c3occc23)c(C)c1 | - | - | 49 | - | - | -
O=S1(=O)c2ccc(Br)cc2OC[C@H](Cc2ccccc2)N1Cc1cn(CCC2OCCCO2)nn1 | - | - | - | - | - | -
COc1ccc([N+](=O)[O-])cc1NC(=O)C(C)Sc1nc(C)c(C)c(C)n1 (stereo not given) | - | - | 61 | - | - | -
COc1ccc(C(C(=O)NC2CCCC2)N(C(=O)c2ccco2)c2ccc(OC)c(OC)c2)cc1 (stereo not given) | - | - | - | - | - | -
CCN(C(=O)COC(=O)CCC(=O)c1ccccc1)c1c(N)n(Cc2ccccc2)c(=O)[nH]c1=O | - | - | - | 25.8 | - | -
O=C(NCCOc1ccccc1)C1Nc2ccc(OC(F)(F)F)cc2C2C=CCC12 (stereo not given) | - | - | - | - | - | -
CC(=O)N1C[C@@H](c2c[nH]c3ccccc23)C=C[C@H]1C(=O)NS(=O)(=O)c1ccc(C)cc1 | - | - | - | - | - | -
Oc1ccccc1C=NC(N=Cc1ccccc1O)c1ccccc1O (stereo not given) | - | - | - | - | - | -
CC(=O)Nc1ccc(SCc2c(C)noc2C)cc1 | 21 | - | - | - | - | -
Cc1ccc(Nc2ccc(C(=O)NCCc3ccccc3)cn2)cc1 | - | - | - | - | - | -
CCC(C(=O)NCC1CCCO1)N(C(=O)CNS(=O)(=O)c1ccccc1)c1ccc(F)cc1 (stereo not given) | - | - | - | - | - | 89
Cc1ccc(-n2[nH]c3c4c(ccc3c2=O)C(=O)c2ccccc2C4=O)cc1 | - | - | 27 | - | - | -
C[C@H]1[C@@H]2C[C@@]3(O[C@H](c4ccccn4)N=C3C[C@@H]1c1ccccc1)N(Cc1ccncc1)C2=O | - | - | - | - | - | -
CC(=O)c1cccc(NC(=O)N2CCCC2C(=O)Nc2cccc(C)c2)c1 (stereo not given) | - | - | 21 | - | - | -
CC12CCC(C(=O)N(CCCCN3CCN(Cc4ccccc4)CC3)C1=O)C2(C)C (stereo not given) | - | - | - | - | - | -
COCCNC(=S)Nc1ccc(S(=O)(=O)Nc2cnc3ccccc3n2)cc1 | - | - | 37 | - | - | -
Nc1ccc(C(=O)O)c(O)c1 | - | - | - | - | - | -
Cc1ccc(-n2c(SCC(=O)Nc3ccc(S(=O)(=O)Nc4cc(C)nc(C)n4)cc3)nnc2-c2ccncc2)cc1 | - | - | - | - | - | -
SMILES | PRMT1 FP inh | TDP2 inh | UHRF1 MBD2 ctr | SIAE inh | MBD2 DNA inh | LEDGF integ inh
CCCN1CN=C(NS(=O)(=O)c2ccc(C)cc2)NC1 | - | - | - | - | - | -
CC(C)(C)c1ccc(O)c(N=Cc2cc3c(cc2[N+](=O)[O-])OCO3)c1 | - | - | - | - | - | -
Cc1cccc2c1CCC1CN(Cc3ccccc3)S(=O)(=O)N21 (stereo not given) | - | - | - | - | - | -
Cc1ccc(NC(=O)Nc2cccs2)c(Cl)c1 | - | - | - | - | - | -
Cc1cccc(N=C2C(=O)Nc3c(Cl)cccc32)c1 | - | - | - | - | - | -
C=C(C)CCC(C)N1CCC(n2nccc2NC(=O)CCCc2ccccc2)CC1 (stereo not given) | - | - | 21 | - | - | -
O=C(CSc1nnc(-c2ccccc2)n1-c1ccc(Cl)cc1)Nc1ccc2cn[nH]c2c1 | - | - | - | - | - | -
Cc1ccc(O)c(N=Cc2sc3ccccc3c2Cl)c1 | - | - | - | - | - | -
CCCCNC(=O)C1CCCN1C(=O)NCc1ccccc1OC (stereo not given) | - | - | - | - | - | -
COc1cc(/C=C2\CCC/C(=C\c3ccc(O)c(OC)c3)C2=O)ccc1O | 22 | - | - | - | - | -
O=C(COC(=O)c1ccco1)NCc1ccc2c(c1)OCO2 | - | - | - | - | - | -
CCCCn1c2ccccc2c2nnc(SCC(=O)NC3=NN=C(c4ccccc4)CS3)nc21 | 44.7 | - | - | - | - | -
O=C(Nc1ccccc1)Nc1ccc(Cl)c([N+](=O)[O-])c1 | - | - | - | 53.8 | - | -
O=C(CN1CCN(S(=O)(=O)c2ccc(Br)cc2)CC1)c1ccc(O)c(O)c1 | - | - | - | - | - | 42
O=S(=O)(c1ccc2c(c1)OCCO2)N1CCN(S(=O)(=O)c2c(F)cccc2F)CC1 | - | - | - | - | - | -
CCCC1CCC2(CCC(=O)N2CCC#N)CC1 (stereo not given) | - | - | - | - | - | -
CCC(CC)C(=O)Nc1cccc(C(=O)Nc2nnc(C)s2)c1 | - | - | 22.9 | - | - | -
O=C(N/N=C\C=C\c1ccc2c(c1)OCO2)c1cccnc1 | - | - | 32.7 | - | - | -
O=C(COC(=O)c1ccc(-c2ccc([N+](=O)[O-])cc2)o1)NC(=O)NC1CCCCC1 | - | - | - | - | - | -
Cc1occc1-c1nnc(SCC(=O)NCc2ccc(Cl)cc2)n1-c1ccccc1 | - | - | - | - | - | -
CSc1ccc(CCNC(=O)CCc2nnc3ccc(N4CCCC4)nn23)cc1 | - | - | - | - | - | -
C[C@@H]1CN([C@@H](C)CO)C(=O)CCCn2nncc2CO[C@@H]1CN(C)S(=O)(=O)c1ccc(-n2cccn2)cc1 | - | - | - | - | - | -
CC(=O)CC[C@H]1CC[C@]2(CCCN(C(=O)C3CCCC3)C2)O1 | - | - | - | - | - | -
COC(=O)c1cnc(N)s1 | - | - | 23.4 | - | - | -
O=C(O)c1ccc2c(c1)[C@@H]1C=CC[C@@H]1[C@H](c1ccccn1)N2 | 70.2 | 25.8 | 97.9 | 17.3 | 90.6 | 94.8
